Source: PubChem BioAssay
pPAFAH FP inh: pPAFAH enzyme inhibitors, primary screen, biochemical, fluorescence polarization, human; Platelet-activating factor acetylhydrolase (Homo sapiens), Q13093; 330,000 compounds, 1.5% hits; recombinant pPAFAH, FP-rhodamine probe fluorescence polarization; AID 463082, 2010; inhibition, % at 3.39 µM;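 active = inhibition above the mean inhibition across the screen plus 3 SD, cut at about 25% in these data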;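 note: inhibitors block binding of the rhodamine activity-based probe so polarization drops; 0% = enzyme with DMSO and 100% = wells lacking pPAFAH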
Target sequence (Q13093 whole entry, looked up): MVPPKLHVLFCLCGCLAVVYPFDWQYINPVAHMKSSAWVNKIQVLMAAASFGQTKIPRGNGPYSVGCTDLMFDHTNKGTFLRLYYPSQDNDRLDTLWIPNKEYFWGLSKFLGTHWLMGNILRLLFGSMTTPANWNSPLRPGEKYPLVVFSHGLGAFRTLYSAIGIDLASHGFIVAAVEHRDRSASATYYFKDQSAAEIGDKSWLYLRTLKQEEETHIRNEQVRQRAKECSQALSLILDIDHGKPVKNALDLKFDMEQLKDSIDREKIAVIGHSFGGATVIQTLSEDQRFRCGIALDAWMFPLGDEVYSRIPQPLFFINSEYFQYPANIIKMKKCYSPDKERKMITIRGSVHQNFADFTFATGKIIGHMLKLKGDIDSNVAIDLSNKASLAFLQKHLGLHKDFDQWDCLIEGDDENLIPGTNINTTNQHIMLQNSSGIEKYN
PAFAH2 FP inh: PAFAH2 enzyme inhibitors, primary screen, biochemical, fluorescence polarization, human | AID 492956, 2010 | Platelet-activating factor acetylhydrolase 2, cytoplasmic (Homo sapiens), Q99487 | inhibition, % at 3.39 µM | recombinant PAFAH2, FP-rhodamine activity probe | 340,000 compounds, 0.99% hits;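 active = inhibition above the mean over all tested compounds plus 3 SD, cut at about 30% in these data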;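 note: inhibitors block probe labeling of enzyme so polarization drops; 0% = enzyme with DMSO and 100% = wells lacking PAFAH2 protein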
PAFAH1B2 FP inh: PAFAH1B2 enzyme inhibitors, primary screen, biochemical, fluorescence polarization, human. recombinant PAFAH1B2, FP-rhodamine activity probe. inhibition, % at 3.39 µM. AID 492953, 2010. 340,000 compounds, 1.2% hits;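 active = inhibition above the mean of all tested compounds plus 3 SD, cut at about 24% in these data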;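 note: 0% = enzyme with DMSO and 100% = wells lacking PAFAH1B2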
GRIN3A LBD mod: binders of NR3A ligand-binding domain, primary screen, biophysical, differential scanning fluorimetry, uHTS | Glutamate receptor ionotropic, NMDA 3A (GRIN3A) ligand-binding domain | Tm shift relative to glycine control, % at 25 µM | 340,000 compounds, 2.5% hits | NR3A LBD differential scanning fluorimetry, Tm shift; 0% = protein alone, 100% = glycine-bound protein;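 active = melting temperature shift of at least 10% of the positive control shift, at one fixed dose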
PAFAH1B3 FP inh: PAFAH1B3 enzyme inhibitors, primary screen, biochemical, fluorescence polarization, human; recombinant PAFAH1B3, FP-rhodamine probe; inhibition, % at 3.39 µM; 340,000 compounds, 0.28% hits; AID 492972, 2010;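 active = inhibition above the screen-wide average of all tested compounds plus 3 SD, cut at about 25% in these data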;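 note: 0% = enzyme with DMSO only and 100% = wells lacking PAFAH1B3 protein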
Target sequence (Q15102 whole entry, looked up): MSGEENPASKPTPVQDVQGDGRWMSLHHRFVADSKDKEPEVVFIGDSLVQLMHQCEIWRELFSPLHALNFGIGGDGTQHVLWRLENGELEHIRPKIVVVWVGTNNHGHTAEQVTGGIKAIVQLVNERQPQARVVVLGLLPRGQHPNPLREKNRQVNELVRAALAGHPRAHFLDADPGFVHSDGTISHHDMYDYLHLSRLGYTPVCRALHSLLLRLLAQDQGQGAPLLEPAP
UCH37 DUB inh: inhibitors of human UCH37 deubiquitinase, primary screen, biochemical, Ub-AMC cleavage, fluorescence | inhibition, % (test concentration not listed) | purified proteasome/UCH37 | Ubiquitin carboxyl-terminal hydrolase isozyme L5 (Homo sapiens), Q9Y5K5 | 330,000 compounds, 0.33% hits;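 active = mean inhibition over replicate wells above about 20%, limit read from the data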;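 note: 0% = compound-free wells with enzyme and 100% = wells lacking proteasome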
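Material: Human UCH37 enzyme supplied as purified proteasome complex | Schedule: 30 min compound-proteasome preincubation then 25 min substrate reaction, room temperature | Detection: AMC fluorescence from Ub-AMC cleavage, excitation 355 nm, emission 460 nm | Benchmarks: Wells without proteasome as full block, compound-free enzyme plus substrate as uninhibited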
* marks the source's active call; other numbers are inactive results; i = inactive; nt = no result shown. Compounds with a hit are over-represented: about 4.8% of the library has one in this group of screens.

SMILES | pPAFAH FP inh | PAFAH2 FP inh | PAFAH1B2 FP inh | GRIN3A LBD mod | PAFAH1B3 FP inh | UCH37 DUB inh
COc1ccc(C)cc1Nc1n[n+](C)c(-c2ccc(O)cc2O)s1 | -0.7 | -0.2 | 1.0 | -0.6 | -5.9 | 22.5*
O=C(Nc1nccs1)c1c(O)c2c([nH]c1=O)CCCC2 | -1.6 | 1.0 | 2.8 | 0.7 | -0.5 | -18.7
COc1ccc(CNC(=O)COC(=O)C2CC2C)cc1OC (centres undefined) | 0.4 | 8.4 | 2.7 | 0.9 | 4.6 | 2.8
Cc1csc(N)n1 | 1.5 | 7.8 | -2.5 | 0.6 | 3.3 | 21.1*
NS(=O)(=O)c1ccc(NC(=O)c2ccc(CNS(=O)(=O)c3cc(C(F)(F)F)ccc3Cl)cc2)cc1 | -6.1 | -11.1 | -0.2 | 29.6* | -4.2 | 1.9
Cc1ccc(C(=O)NCC(=O)OCC(=O)c2ccc(Cl)s2)cc1 | 7.0 | 7.7 | 2.8 | 1.8 | 3.8 | 1.0
CC(=NNS(=O)(=O)c1ccc(Cl)c([N+](=O)[O-])c1)c1cc2ccccc2o1 | nt | nt | nt | nt | nt | 4.5
CCOC(=O)c1c(NC(=O)CSc2nnc(CNc3ccc(OC)cc3)n2C)sc(C)c1C | 3.5 | 8.4 | 25.7* | 1.0 | 7.8 | 4.2
Clc1ccc(N2CCN(c3ccnc(Cl)n3)CC2)cc1 | -1.3 | 3.7 | 3.2 | 13.9* | 3.5 | 4.4
CCN(CC)S(=O)(=O)c1ccc2c(c1)nc(CCC(=O)OCc1c(C)noc1C)n2C | -4.4 | 9.8 | -1.4 | 1.6 | 1.7 | 1.6
CCCOc1ccc(/C=C/C(=O)NCc2ccccc2)cc1 | 1.6 | -3.5 | -2.9 | 12.5* | 8.5 | 1.4
O=C(NN=CC1CC2CCC1C2)c1c[nH]c2ccccc12 (centres undefined) | nt | nt | nt | nt | nt | 4.9
Cc1cc(C=Nn2cnnc2)c(C)n1-c1ccccc1 | nt | nt | nt | nt | nt | 7.0
COc1ccccc1C=NNC1=NCCCCC1 | nt | nt | nt | nt | nt | 1.2
NS(=O)(=O)c1ccc(NC(=O)CSc2nnc(-c3ccc(O)cc3)o2)cc1 | 1.2 | 3.8 | 1.0 | 26.2* | 0.8 | 5.7
COC(=O)c1ccc(NC(=O)c2sc3nc(-c4ccccc4)cn3c2C)cc1 | -0.3 | -14.2 | -6.0 | 28.2* | -5.5 | -37.1
OC(c1ccc(F)cc1)(C1CCCCC1)C(CN1CCOCC1)c1ccccc1 (centres undefined) | 7.3 | 1.5 | 35.4* | -1.4 | 10.8 | -2.9
CCCOc1cccc(-c2cc(C(=O)NNC(=S)NCC)c3ccccc3n2)c1 | 21.9 | -4.7 | 7.5 | 14.2* | 7.6 | 4.9
C=CCn1c(SC2CCOC2=O)nc2sc(CC)cc2c1=O (centres undefined) | 27.4* | 10.0 | -3.6 | 0.8 | 4.3 | 4.4
CC1CN(c2ccc(C(F)(F)F)cc2[N+](=O)[O-])CCN1S(C)(=O)=O (centres undefined) | -1.6 | 2.2 | -0.6 | 14.4* | 5.9 | -0.3
N#Cc1c(-c2ccccc2)nc(SCC(=O)Nc2ccccc2F)[nH]c1=O | -3.6 | -6.6 | 4.1 | -8.4 | 10.6 | 2.6
O=S(=O)(NCc1ccccc1)NCc1ccc(Cl)cc1Cl | 1.9 | 8.7 | 28.4* | -0.7 | 4.0 | 4.4
Cc1cn2c(N)c(/C=C3\C=Nc4ccccc43)c(=O)nc2s1 | -2.1 | -0.8 | -3.5 | 15.8* | 1.9 | 1.4
CC(C)(CNC(=O)c1cccc(NS(=O)(=O)c2ccc(Br)cc2)c1)N1CCOCC1 | 7.3 | 1.8 | 27.2* | 3.7 | 6.4 | 5.1
CC(=NNC(=O)C1CC1)c1ccc2c(c1)OCCO2 | nt | nt | nt | nt | nt | -1.3
SMILES | pPAFAH FP inh | PAFAH2 FP inh | PAFAH1B2 FP inh | GRIN3A LBD mod | PAFAH1B3 FP inh | UCH37 DUB inh
O=S(=O)(Cc1ccc(Cl)cc1)Oc1ccc(Cl)cc1 | nt | -1.2 | 24.8* | -61.3 | 4.8 | 2.8
CC(C)C[C@H]1CNC(=S)N1CC1CCCN1C[C@H](Cc1ccc(O)cc1)N1C[C@H](Cc2ccccc2)N(CC2CCCCC2)C1=S (some centres undefined) | nt | -0.8 | -1.2 | 6.6 | -5.5 | nt
COc1ccccc1Cc1noc(-c2cc(Cl)ccc2OC)n1 | 29.0* | 11.3 | 5.5 | -2.5 | 7.8 | 2.5
COc1cc(C=NNC(=S)Nc2cccc(S(=O)(=O)N(C)C)c2)ccc1O | nt | nt | nt | nt | nt | -13.0
COc1ccccc1C1=NC(c2ccc(C)cc2)N=C1C (centres undefined) | 24.6* | -3.5 | 7.7 | 0.3 | 7.9 | 2.3
O=C(CN1CCN(S(=O)(=O)c2ccc(Br)cc2)CC1)NN=Cc1cccs1 | nt | nt | nt | nt | nt | 2.9
CC(=O)Nc1ccc(S(=O)(=O)Nc2nccc(/C=C/c3ccc(Cl)cc3)n2)cc1 | -5.3 | 1.0 | -4.2 | 11.7* | 6.6 | -213.9
Cc1cc(NN=Cc2ccccc2O)c2ccccc2n1 | nt | nt | nt | nt | nt | 8.1
Cc1ccsc1C=NNC(=O)C1CC(=O)N(c2ccc(F)cc2)C1 (centres undefined) | nt | nt | nt | nt | nt | 3.0
C/C(=N/NC(=O)c1ccc(O)cc1)c1cccc([N+](=O)[O-])c1 | -6.9 | -4.3 | -0.3 | 209.4* | 2.5 | nt
C(=Nc1nccs1)c1c[nH]c2ccccc12 | nt | nt | nt | nt | nt | 7.3
N#CCCSc1nc(N2CCOCC2)c2c(c1C#N)CCCC2 | 5.1 | 3.4 | -0.7 | 0.3 | 0.5 | 3.1
Cc1ccsc1/C=N/NC(=O)c1c[nH]c2ccccc12 | 2.0 | -5.4 | 5.1 | 15.1* | 7.1 | nt
COc1ccc(CC(=O)Nc2ccc(-c3nc4cc(C)ccc4o3)c(O)c2)cc1OC | 4.9 | 4.2 | -4.7 | -6.4 | -8.6 | i
CCc1nnc(NS(=O)(=O)c2ccc(N=Cc3c(C)[nH]n(-c4cccc(Cl)c4)c3=O)cc2)s1 | -3.3 | 0.3 | 5.0 | 20.1* | 1.7 | 7.1
